Experimental data from PubChem BioAssay.
Activity calls are given as the source filed them.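 How the source made its calls, unless noted: active means GFP response above 150% of the DMSO level; inconclusive means fewer than 70 events counted for a yeast strain; inactive means the rest.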

Tests used:
[1] = RPL19A-GFP modulators, yeast TOR pathway, confirmation, cell-based, S. cerevisiae, flow cytometry, cherry picks, mother/daughter gates (AID 2270;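 active means GFP response below 50% of the DMSO control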); conditions: S. cerevisiae RPL19A-GFP strain, 3 h, at 10 µM, stronger effect = lower value, 100 = same GFP as DMSO wells
[2] = LAP4-GFP expression modulators in yeast, confirmation, cell-based, cherry picks, flow cytometry, mother/daughter gates (AID 2271;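 active means GFP response above 150% of the DMSO control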;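 further: ratio of sample to DMSO plate mean so 100% equals DMSO level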); conditions: S. cerevisiae LAP4-GFP strain, 3 h, at 10 µM, stronger effect = higher value, 100 means same as DMSO control
Outline: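 Test system: GFP-fusion yeast strain / Amount: 0.2 OD600 cells / Buffer or medium: SC medium / Dosing: 10 µM single dose / Incubation: compound exposure 3 h at 30 °C, end-over-end rotation / Detection: HT flow cytometry, GFP fluorescence channel / Evaluation: median GFP fluorescence as percent of plate-mean DMSO wells / Control set: DMSO-only negative wells, rapamycin 400 ng/mL positive wells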

[3] = modulators of MEP2-GFP levels in yeast, confirmation, S. cerevisiae, flow cytometry GFP, cherry picks (AID 2272;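 active means GFP response above 150% of the DMSO control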;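 further: ratio of well signal to plate DMSO mean so 100% equals DMSO level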); conditions: S. cerevisiae MEP2-GFP strain, 3 h, at 10 µM, stronger effect = higher value
[4] = AGP1-GFP expression modulators, hit retest, confirmation, cell-based, flow cytometry, S. cerevisiae, cherry picks (AID 2273);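 further: median GFP channel fluorescence over the whole cell population gate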; conditions: S. cerevisiae AGP1-GFP strain, 3 h, at 10 µM
[5] = modulators of CIT2-GFP expression in yeast, confirmation, S. cerevisiae, GFP fusion, cherry picks, mother/daughter gates (AID 2274); conditions: S. cerevisiae CIT2-GFP strain, flow cytometry, 3 h, at 10 µM, stronger effect = higher value
[6] = measured here: daughter cell gate
[7] = measured here: mother cell gate
[8] = measured here: daughter cell gate response
[9] = measured here: mother cell gate response

Compound | GFP response vs DMSO [1] | GFP response vs DMSO [1, 6] [%] | GFP response vs DMSO [1, 7] [%] | GFP response relative to DMSO [2] | GFP response relative to DMSO [2, 8] [%] | GFP response relative to DMSO [2, 9] [%] | GFP response vs DMSO [3] | GFP response, % of DMSO [4] | GFP response, % of DMSO [5] | GFP response, % of DMSO [5, 6] [%] | GFP response, % of DMSO [5, 7] [%]
COC(=O)CNc1c(-c2ccccn2)nc2ccc(Br)cn12 | 100% (inactive) | 103 | 100 | 96.7% (inactive) | 96 | 96.1 | 102% (inactive) | 98.7% (inactive) | 107% (inactive) | 106 | 104
Cc1cc(C)n(C(=O)/C(C#N)=N\Nc2ccccc2[N+](=O)[O-])n1 | 91.7% (inactive) | 71.4 | 88.6 | 138% (inactive) | 98.7 | 154 | 163% (inactive) | 123% (inactive) | 102% (inactive) | 73.6 | 105
CSc1nc2ccc(S(=O)(=O)N3CCCC3)cc2s1 | 90.5% (inactive) | 85.5 | 93.3 | 135% (inactive) | 128 | 140 | 95.7% (inactive) | 94.1% (inactive) | 78.2% (inactive) | 75.2 | 80.5
Cc1ccc(C(=O)c2nocc2C(=O)c2cccs2)cc1 | 98.7% (inactive) | 93.6 | 99.8 | 123% (inactive) | 111 | 128 | 95.4% (inactive) | 89.9% (inactive) | 80.6% (inactive) | 79.7 | 80.5
CCCc1nnc(N2C(=O)c3cccc4cccc(c34)C2=O)s1 | 103% (inactive) | 103 | 102 | 115% (inactive) | 104 | 113 | 103% (inactive) | 108% (inactive) | 113% (inactive) | 106 | 115
Cc1ccc(/C=C/C(=O)c2ccccc2)cc1 | 97.4% (inactive) | 96.7 | 98.3 | 100% (inactive) | 102 | 99.5 | 99.5% (inactive) | 102% (inactive) | 102% (inactive) | 100 | 99.1
CS(=O)(=O)N1N=C(c2ccco2)CC1c1ccc(Cl)cc1 (stereo not drawn) | 101% (inactive) | 102 | 101 | 96.5% (inactive) | 97.9 | 94.6 | 104% (inactive) | 101% (inactive) | 101% (inactive) | 100 | 100
NC(N)=N/N=C/c1ccc(OCc2ccc(Cl)cc2Cl)cc1 | 88.9% (inactive) | 82.8 | 87.2 | 115% (inactive) | 106 | 121 | 105% (inactive) | 99.1% (inactive) | 85.5% (inactive) | 80.7 | 84.3
